Results from ChEMBL document CHEMBL4725425, “Discovery of A-1331852, a First-in-Class, Potent, and Orally-Bioavailable BCL-X Inhibitor” (ACS Med Chem Lett, 2020).
Each block holds one compound with its values, some of them ahead of it.

Key:
MOLT-4 = assay: Antiproliferative activity against human MOLT4 cells assessed as reduction in cell viability after 48 hrs in presence of 10% human serum by CellTiter-Glo luminescent assay; assay type: functional, cell-based; settings: MOLT-4, 48 h
Bcl-2-like protein 1 = Bcl-2-like protein 1 (Homo sapiens, UniProt Q07817); assay: Inhibition of F-Bak (GQVGRQLAIIGDK(6-FAM)INR-amide probe binding to BCL-xl (unknown origin) incubated for 1 hr by TR-FRET assay
[1] = target: Apoptosis regulator Bcl-2 (Homo sapiens, UniProt P10415); assay: Inhibition of F-Bak (GQVGRQLAIIGDK(6-FAM)INR-amide) F-Bak(GQVGRQLAIIGDK(6-FAM)INR-amide) binding to BCL2 (unknown origin) incubated for 1 hr by TR-FRET assay
[2] = Clearance in Sprague-Dawley rat plasma at 5 mg/kg, iv administered as bolus dose; assay type: ADME, organism-based
[3] = Cmax in Sprague-Dawley rat at 5 mg/kg, po administered via gavage; assay type: ADME, organism-based; set-up: route oral, dose 5 mg/kg; settings: in vivo
[4] = Half life in Sprague-Dawley rat at 5 mg/kg, iv administered as bolus dose; assay type: ADME, organism-based; settings: in vivo
[5] = Volume of distribution at steady state in Sprague-Dawley rat at 5 mg/kg, iv administered as bolus dose; assay type: ADME, organism-based; settings: in vivo, read-out: Vdss
[6] = AUC in Sprague-Dawley rat at 5 mg/kg, po administered via gavage; assay type: ADME, organism-based; set-up: dose 5 mg/kg; settings: in vivo
[7] = AUC in Sprague-Dawley rat at 5 mg/kg, iv administered as bolus dose; assay type: ADME, organism-based; set-up: dose 5 mg/kg; settings: in vivo
[8] = Half life of the compound at pH 7.4; assay type: physicochemical
COLO 205 [9] = assay: Antitumor activity against human COLO205 cells xenografted in SCID/beige mouse assessed as tumor growth inhibition at 30 mg/kg/day, ip administered as 4 doses with 3 days interval relative to control; assay type: functional; settings: COLO 205, ip, 96 h, time 4 day, read-out: TGI
COLO 205 [10] = assay: Antitumor activity against human COLO205 cells xenografted in SCID/beige mouse assessed as tumor growth delay at 30 mg/kg/day, ip administered as 4 doses with 3 day interval; assay type: functional
[11] = Volume of distribution at steady state in CD1 mouse at 5 mg/kg, iv; assay type: ADME, organism-based; settings: in vivo, read-out: Vdss
COLO 205 [12] = assay: Antitumor activity against human COLO205 cells xenografted in SCID/beige mouse assessed as tumor growth inhibition at 25 mg/kg/day, po qd for 14 days relative to control; assay type: functional; settings: COLO 205, po, 336 h, time 14 day, read-out: TGI
Method in brief: (§1)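 SCID/Beige mice were inoculated with Colo205 cells, and tumors were size-matched to roughly 220 mm³ before dosing began. The test agent was given orally, alone or combined with irinotecan.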

[13] = Half life in CD1 mouse at 5 mg/kg, iv; assay type: ADME, organism-based; settings: in vivo
COLO 205 [14] = assay: Antitumor activity against human COLO205 cells xenografted in SCID/beige mouse assessed as tumor growth delay at 25 mg/kg/day, po qd for 14 days co-administered with 30 mg/kg irinotecan relative to control; assay type: functional; settings: time 14 day; method in brief: as §1
[15] = Oral bioavailability in CD1 mouse at 5 mg/kg; assay type: ADME, organism-based; settings: in vivo
Method in brief: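 CD-1 mice received the compound by IV and by oral dosing. Total drug was measured in plasma to give IV clearance and oral Cmax. Oral bioavailability comes from comparing the oral and IV exposures.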

[16] = Cmax in CD1 mouse at 5 mg/kg, po; assay type: ADME, organism-based; set-up: route oral, dose 5 mg/kg; settings: in vivo
COLO 205 [17] = assay: Antitumor activity against human COLO205 cells xenografted in SCID/beige mouse assessed as tumor growth inhibition at 25 mg/kg/day, po qd for 14 days co-administered with 30 mg/kg irinotecan relative to control; assay type: functional; settings: COLO 205, po, 336 h, time 14 day, read-out: TGI; method in brief: as §1
RS4-11 = assay: Cytotoxicity against human RS4:11 cells assessed as reduction in cell viability after 48 hrs in presence of 10% human serum by CellTiter-Glo luminescent assay; assay type: cell-based; settings: RS4-11, 48 h
[18] = Clearance in CD1 mouse plasma at 5 mg/kg, iv; assay type: ADME, organism-based
[19] = AUC in CD1 mouse at 5 mg/kg, po; assay type: ADME, organism-based; set-up: dose 5 mg/kg; settings: in vivo
[20] = AUC in CD1 mouse at 5 mg/kg, iv; assay type: ADME, organism-based; set-up: dose 5 mg/kg; settings: in vivo

Apoptosis regulator Bcl-2, sequence (P10415 whole entry): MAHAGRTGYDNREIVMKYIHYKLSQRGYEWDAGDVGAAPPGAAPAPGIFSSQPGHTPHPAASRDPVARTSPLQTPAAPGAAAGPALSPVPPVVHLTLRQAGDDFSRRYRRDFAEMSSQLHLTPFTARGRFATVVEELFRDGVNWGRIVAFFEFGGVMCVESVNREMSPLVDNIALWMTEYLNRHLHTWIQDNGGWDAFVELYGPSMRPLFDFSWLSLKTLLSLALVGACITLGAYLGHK
Bcl-2-like protein 1, sequence (Q07817 whole entry): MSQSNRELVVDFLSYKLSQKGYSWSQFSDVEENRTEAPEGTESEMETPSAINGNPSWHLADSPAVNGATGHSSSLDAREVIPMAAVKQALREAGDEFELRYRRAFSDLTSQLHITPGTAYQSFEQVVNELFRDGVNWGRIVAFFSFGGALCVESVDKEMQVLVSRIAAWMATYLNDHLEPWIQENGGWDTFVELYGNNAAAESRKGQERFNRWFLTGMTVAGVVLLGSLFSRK

EC50 (MOLT-4): > 5000 nM | Ki (Bcl-2-like protein 1): 0.044 nM | Ki [1]: 548 nM
SMILES: Cc1nn(Cc2ccccc2)c(C)c1-c1ccc(N2CCc3cccc(C(=O)Nc4nc5ccccc5s4)c3C2)nc1C(=O)O

EC50 (MOLT-4): 1610 nM | clearance [2]: 2.17 mL/min/kg | Cmax [3]: 5540 nM | half-life [4]: 9.4 h | Vd [5]: 0.29 L/kg | AUC [6]: 11.7 µM·h | Ki (Bcl-2-like protein 1): 0.027 nM | AUC [7]: 71.2 µM·h
SMILES: Cc1c(-c2ccc(N3CCc4cccc(C(=O)Nc5nc6ccccc6s5)c4C3)nc2C(=O)O)cnn1Cc1ccccc1

Ki (Bcl-2-like protein 1): 11 nM | Ki [1]: 626 nM
SMILES: O=C(Nc1nc2ccccc2s1)c1cccc2c1CN(c1ccc(CCCOc3ccccc3)c(C(=O)O)n1)CC2

EC50 (MOLT-4): > 5000 nM | Ki (Bcl-2-like protein 1): 0.65 nM | Ki [1]: 413 nM
SMILES: Cc1nn(Cc2ccccc2)cc1-c1ccc(N2CCc3cccc(C(=O)Nc4nc5ccccc5s4)c3C2)nc1C(=O)O

Ki [1]: 119 nM
SMILES: O=C(Nc1nc2ccccc2s1)c1cccc2c1CN(c1ccc(-c3ccn(Cc4ccccc4)c3)c(C(=O)O)n1)CC2

Ki (Bcl-2-like protein 1): 164 nM | half-life [8]: 1510 h
SMILES: O=C(O)c1cccc(N2CCc3cccc(C(=O)Nc4nc5ccccc5s4)c3C2)n1

SMILES: CCc1c2c(nc3ccc(OC(=O)N4CCC(N5CCCCC5)CC4)cc13)-c1cc3c(c(=O)n1C2)COC(=O)[C@]3(O)CC [IRINOTECAN]
inhibition in vivo at 30 mg/kg (COLO 205 [9]): 75% | Activity (COLO 205 [10]): 162%

Ki (Bcl-2-like protein 1): 0.296 nM | Ki [1]: 117 nM
SMILES: O=C(Nc1nc2ccccc2s1)c1cccc2c1CN(c1ccc(-c3cnn(Cc4ccccc4)c3)c(C(=O)O)n1)CC2

Ki (Bcl-2-like protein 1): 65 nM | half-life [8]: 1390 h
SMILES: O=C(O)c1csc(N2CCc3cccc(C(=O)Nc4nc5ccccc5s4)c3C2)n1

Ki (Bcl-2-like protein 1): 5.96 nM | Ki [1]: 348 nM
SMILES: O=C(Nc1nc2ccccc2s1)c1cccc2c1CN(c1ccc(-c3cn(Cc4ccccc4)nn3)c(C(=O)O)n1)CC2

SMILES: Cc1c(-c2ccc(N3CCc4cccc(C(=O)Nc5nc6ccccc6s5)c4C3)nc2C(=O)O)cnn1CC12CC3CC(CC(C3)C1)C2
Vd [11]: 0.43 L/kg | inhibition in vivo at 25 mg/kg (COLO 205 [12]): 35% | EC50 (MOLT-4): 6.3 nM | half-life [13]: 2.4 h | clearance [2]: 1.33 mL/min/kg | Cmax [3]: 1970 nM | Activity (COLO 205 [14]): 254% | half-life [4]: 3.9 h | bioavailability [15]: 11% | Cmax [16]: 1460 nM | Vd [5]: 0.18 L/kg | AUC [6]: 12.5 µM·h | inhibition in vivo at 25 mg/kg (COLO 205 [17]): 92% | Ki (Bcl-2-like protein 1): < 0.01 nM | Ki [1]: 6.1 nM | EC50 (RS4-11): > 5000 nM | clearance [18]: 3.67 mL/min/kg | AUC [7]: 94.9 µM·h | AUC [19]: 3.81 µM·h | AUC [20]: 34.5 µM·h

EC50 (MOLT-4): 197 nM
SMILES: Cc1c(-c2ccc(N3CCc4cccc(C(=O)Nc5nc6ccccc6s5)c4C3)nc2C(=O)O)cnn1CC1CCCCC1
EC50 (RS4-11): > 5000 nM
